Activity calls are given as the source filed them. No cut-off for these calls is given here.

In experiment [1] the target is T1, C-C chemokine receptor type 1 (Homo sapiens) (UniProt P32246).
T1 sequence (whole entry): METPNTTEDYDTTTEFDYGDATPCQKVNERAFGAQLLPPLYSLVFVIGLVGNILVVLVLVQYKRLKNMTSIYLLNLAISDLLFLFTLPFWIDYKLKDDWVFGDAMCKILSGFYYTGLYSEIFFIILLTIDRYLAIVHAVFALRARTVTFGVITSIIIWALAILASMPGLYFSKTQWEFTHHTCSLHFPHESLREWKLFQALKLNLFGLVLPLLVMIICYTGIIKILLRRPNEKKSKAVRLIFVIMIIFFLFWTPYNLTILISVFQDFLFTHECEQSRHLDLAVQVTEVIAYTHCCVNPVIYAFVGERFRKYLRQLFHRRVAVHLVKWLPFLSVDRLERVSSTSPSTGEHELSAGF
The experiment is described as follows: Binding affinity to CCR1.

For experiment [2], the system named is Neutrophil. The experiment is described as follows: Cytotoxicity against human neutrophils assessed as viable cells after 2 hrs. Format: functional. Further details: concentration or dose not given beside the values. Summed up: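 Human neutrophils (2 × 10⁶/mL) from healthy donors were incubated 2 h at 37 °C under CO₂ in HBSS:PBS (3:1) with 1 mg/mL BSA, with compounds. Membrane integrity was read by fluorescein diacetate/ethidium bromide staining for 10 min at room temperature, under UV dark-field microscopy. Green cells were scored viable; red nuclei were scored necrotic.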

Experiment [3] has as its target T2, C-C chemokine receptor type 3 (Homo sapiens) (UniProt P51677).
T2 sequence (whole entry): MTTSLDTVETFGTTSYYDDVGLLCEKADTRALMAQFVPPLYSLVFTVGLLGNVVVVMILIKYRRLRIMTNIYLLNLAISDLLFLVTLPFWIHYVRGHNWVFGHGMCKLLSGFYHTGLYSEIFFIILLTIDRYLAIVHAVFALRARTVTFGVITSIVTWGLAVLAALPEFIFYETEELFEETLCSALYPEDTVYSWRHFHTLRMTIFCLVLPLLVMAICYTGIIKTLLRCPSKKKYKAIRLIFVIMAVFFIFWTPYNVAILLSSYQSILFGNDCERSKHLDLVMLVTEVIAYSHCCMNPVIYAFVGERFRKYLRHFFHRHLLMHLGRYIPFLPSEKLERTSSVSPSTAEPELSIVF
Briefly: Binding affinity to CCR3.

In experiment [4] the target is Mitogen-activated protein kinase 1 (Homo sapiens) (UniProt P28482). Briefly: Binding affinity to ERK2.
Experiment [5] concerns the target Mitogen-activated protein kinase 9 (Homo sapiens) (UniProt P45984). Briefly: Binding affinity to JNK2.
The target of experiment [6] is Proto-oncogene tyrosine-protein kinase Src (Homo sapiens) (UniProt P12931). The experiment is described as follows: Binding affinity to SRC.
Experiment [7] addresses T3, Mitogen-activated protein kinase 13 (Homo sapiens) (UniProt O15264).
T3 sequence (whole entry): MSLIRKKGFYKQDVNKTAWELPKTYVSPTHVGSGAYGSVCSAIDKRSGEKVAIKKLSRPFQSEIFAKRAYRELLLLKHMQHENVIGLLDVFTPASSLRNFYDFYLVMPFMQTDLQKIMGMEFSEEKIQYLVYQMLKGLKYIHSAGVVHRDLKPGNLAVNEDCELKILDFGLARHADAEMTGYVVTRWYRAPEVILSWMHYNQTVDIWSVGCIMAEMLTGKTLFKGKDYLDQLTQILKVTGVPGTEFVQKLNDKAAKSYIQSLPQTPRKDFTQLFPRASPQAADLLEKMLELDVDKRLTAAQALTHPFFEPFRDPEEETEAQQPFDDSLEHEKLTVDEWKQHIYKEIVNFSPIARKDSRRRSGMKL
Briefly: Binding affinity p38delta.

For experiment [8], the system named is Neutrophil. Briefly: Reduction of IL8-stimulated F-actin polymerization in human neutrophils. It is filed as functional. Also noted: scale not given: the % may be the effect or the level left. In a few lines: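 Donor neutrophils were incubated ± compound, washed three times, then stimulated 30 min with medium or 100 nM IL8. Cytospins were stained with Alexa Fluor 488-phalloidin and examined by fluorescence microscopy. Mean fluorescence density came from linear per-cell measurement across ≥5 random fields per slide, in duplicate, ≥3 experiments. Values were given as area percentage, mean ± SD.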

Experiment [9] has as its target Tyrosine-protein kinase HCK (Homo sapiens) (UniProt P08631). Briefly: Binding affinity to Hck.
Experiment [10] addresses Mitogen-activated protein kinase 8 (Homo sapiens) (UniProt P45983). Briefly: Binding affinity to JNK1.
Experiment [11] has as its target T4, C-X-C chemokine receptor type 1 (Homo sapiens) (UniProt P25024).
T4 sequence (whole entry): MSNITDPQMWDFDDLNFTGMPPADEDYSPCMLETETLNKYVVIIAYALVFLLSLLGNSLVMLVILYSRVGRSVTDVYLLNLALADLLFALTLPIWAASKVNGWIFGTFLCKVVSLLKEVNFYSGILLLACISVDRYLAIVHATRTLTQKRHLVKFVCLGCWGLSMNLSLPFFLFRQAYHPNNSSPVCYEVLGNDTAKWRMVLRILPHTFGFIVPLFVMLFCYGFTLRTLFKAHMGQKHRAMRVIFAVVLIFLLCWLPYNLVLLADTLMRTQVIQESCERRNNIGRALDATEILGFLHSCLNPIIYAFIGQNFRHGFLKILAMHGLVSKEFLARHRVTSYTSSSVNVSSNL
The experiment is described as follows: Binding affinity to CXCR1.

In experiment [12] the target is Mitogen-activated protein kinase 14 (Homo sapiens) (UniProt Q16539). The experiment is described as follows: Binding affinity to p38alpha.
The target in experiment [13] is C-C chemokine receptor type 2 (Homo sapiens) (UniProt P41597). Briefly: Binding affinity to CCR2.
For experiment [14], the target named is RAC-alpha serine/threonine-protein kinase (Homo sapiens) (UniProt P31749). The experiment is described as follows: Binding affinity to Akt1.
For experiment [15], the target named is T5, Tyrosine-protein kinase ZAP-70 (Homo sapiens) (UniProt P43403).
T5 sequence (whole entry): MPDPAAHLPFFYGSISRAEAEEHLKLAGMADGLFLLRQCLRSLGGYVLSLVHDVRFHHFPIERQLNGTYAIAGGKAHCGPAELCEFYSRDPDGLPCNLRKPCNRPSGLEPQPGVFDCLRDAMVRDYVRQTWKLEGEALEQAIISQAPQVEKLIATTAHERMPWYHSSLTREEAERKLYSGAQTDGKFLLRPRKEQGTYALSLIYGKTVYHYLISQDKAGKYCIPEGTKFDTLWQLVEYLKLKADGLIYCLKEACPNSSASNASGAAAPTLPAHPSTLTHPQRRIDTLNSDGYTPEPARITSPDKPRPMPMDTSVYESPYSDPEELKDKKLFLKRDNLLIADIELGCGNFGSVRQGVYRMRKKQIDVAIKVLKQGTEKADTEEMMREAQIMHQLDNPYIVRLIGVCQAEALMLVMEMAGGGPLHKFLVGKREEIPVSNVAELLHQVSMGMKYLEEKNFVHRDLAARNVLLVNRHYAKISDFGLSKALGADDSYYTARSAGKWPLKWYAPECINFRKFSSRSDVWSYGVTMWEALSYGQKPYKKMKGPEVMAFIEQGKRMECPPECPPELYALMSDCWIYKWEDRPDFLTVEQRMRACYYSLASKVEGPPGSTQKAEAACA
Briefly: Binding affinity to Zap70.

Sequence of Proto-oncogene tyrosine-protein kinase Src (Homo sapiens) (P12931 2-536 limits assumed): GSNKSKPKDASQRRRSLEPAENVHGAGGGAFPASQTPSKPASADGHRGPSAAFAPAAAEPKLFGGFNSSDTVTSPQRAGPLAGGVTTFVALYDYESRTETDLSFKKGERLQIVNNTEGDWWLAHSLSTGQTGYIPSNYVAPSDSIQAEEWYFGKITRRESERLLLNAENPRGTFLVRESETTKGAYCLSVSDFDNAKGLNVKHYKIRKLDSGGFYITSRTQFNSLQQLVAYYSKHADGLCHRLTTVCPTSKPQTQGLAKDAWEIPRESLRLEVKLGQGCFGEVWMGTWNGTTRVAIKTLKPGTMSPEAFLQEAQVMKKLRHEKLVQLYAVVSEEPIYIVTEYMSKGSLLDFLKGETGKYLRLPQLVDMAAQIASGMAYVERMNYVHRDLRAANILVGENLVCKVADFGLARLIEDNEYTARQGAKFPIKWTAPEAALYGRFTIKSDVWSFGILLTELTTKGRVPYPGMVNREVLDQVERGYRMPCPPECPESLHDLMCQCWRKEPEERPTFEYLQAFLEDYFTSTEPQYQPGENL
Sequence of C-C chemokine receptor type 2 (Homo sapiens) (P41597 whole entry, looked up): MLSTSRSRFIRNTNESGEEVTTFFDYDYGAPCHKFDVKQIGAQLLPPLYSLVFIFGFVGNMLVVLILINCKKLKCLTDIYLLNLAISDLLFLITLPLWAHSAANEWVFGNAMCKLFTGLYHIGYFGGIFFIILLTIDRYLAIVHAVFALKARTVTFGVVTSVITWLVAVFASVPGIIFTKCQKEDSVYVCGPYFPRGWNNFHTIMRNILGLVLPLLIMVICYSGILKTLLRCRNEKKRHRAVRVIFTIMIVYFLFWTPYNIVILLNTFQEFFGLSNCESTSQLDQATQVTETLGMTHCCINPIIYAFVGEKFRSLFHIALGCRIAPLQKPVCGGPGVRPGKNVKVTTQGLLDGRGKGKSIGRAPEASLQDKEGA
Sequence of RAC-alpha serine/threonine-protein kinase (Homo sapiens) (P31749 whole entry): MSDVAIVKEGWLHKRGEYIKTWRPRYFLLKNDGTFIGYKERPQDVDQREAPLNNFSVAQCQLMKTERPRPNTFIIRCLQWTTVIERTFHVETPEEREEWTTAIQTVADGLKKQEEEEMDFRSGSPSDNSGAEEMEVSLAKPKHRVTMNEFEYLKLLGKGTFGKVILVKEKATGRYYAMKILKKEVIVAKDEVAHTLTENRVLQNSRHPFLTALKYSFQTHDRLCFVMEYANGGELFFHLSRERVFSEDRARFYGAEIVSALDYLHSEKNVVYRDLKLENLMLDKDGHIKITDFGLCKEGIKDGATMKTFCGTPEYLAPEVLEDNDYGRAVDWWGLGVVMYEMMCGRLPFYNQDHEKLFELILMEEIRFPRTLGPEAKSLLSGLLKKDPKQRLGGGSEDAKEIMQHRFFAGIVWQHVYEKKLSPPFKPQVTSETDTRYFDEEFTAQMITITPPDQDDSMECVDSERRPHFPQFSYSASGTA
Sequence of Mitogen-activated protein kinase 1 (Homo sapiens) (P28482 whole entry): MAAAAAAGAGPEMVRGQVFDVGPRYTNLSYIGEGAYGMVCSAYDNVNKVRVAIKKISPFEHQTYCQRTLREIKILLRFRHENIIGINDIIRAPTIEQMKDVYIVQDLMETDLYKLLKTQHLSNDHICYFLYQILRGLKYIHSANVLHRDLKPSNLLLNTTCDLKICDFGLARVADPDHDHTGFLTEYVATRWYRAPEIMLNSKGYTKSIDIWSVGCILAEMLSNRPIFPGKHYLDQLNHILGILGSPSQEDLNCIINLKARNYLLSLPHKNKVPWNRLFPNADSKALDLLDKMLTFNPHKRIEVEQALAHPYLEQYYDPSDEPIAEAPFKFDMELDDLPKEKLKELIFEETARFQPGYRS
Sequence of Tyrosine-protein kinase HCK (Homo sapiens) (P08631 2-526 limits assumed): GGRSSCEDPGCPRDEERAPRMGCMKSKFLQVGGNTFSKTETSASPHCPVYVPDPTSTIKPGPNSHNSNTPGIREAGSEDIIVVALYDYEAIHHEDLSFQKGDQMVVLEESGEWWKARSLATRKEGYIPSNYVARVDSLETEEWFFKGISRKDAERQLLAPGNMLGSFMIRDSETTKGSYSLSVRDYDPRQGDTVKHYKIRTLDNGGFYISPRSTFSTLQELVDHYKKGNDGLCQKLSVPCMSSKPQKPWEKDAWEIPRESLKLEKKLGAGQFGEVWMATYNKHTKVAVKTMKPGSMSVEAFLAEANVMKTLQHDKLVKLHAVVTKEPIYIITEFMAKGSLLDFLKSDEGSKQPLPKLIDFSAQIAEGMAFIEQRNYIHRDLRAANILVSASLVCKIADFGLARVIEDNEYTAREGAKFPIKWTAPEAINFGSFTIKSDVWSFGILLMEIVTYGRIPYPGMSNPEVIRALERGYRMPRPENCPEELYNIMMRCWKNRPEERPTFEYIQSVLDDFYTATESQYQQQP
Sequence of Mitogen-activated protein kinase 9 (Homo sapiens) (P45984 whole entry, looked up): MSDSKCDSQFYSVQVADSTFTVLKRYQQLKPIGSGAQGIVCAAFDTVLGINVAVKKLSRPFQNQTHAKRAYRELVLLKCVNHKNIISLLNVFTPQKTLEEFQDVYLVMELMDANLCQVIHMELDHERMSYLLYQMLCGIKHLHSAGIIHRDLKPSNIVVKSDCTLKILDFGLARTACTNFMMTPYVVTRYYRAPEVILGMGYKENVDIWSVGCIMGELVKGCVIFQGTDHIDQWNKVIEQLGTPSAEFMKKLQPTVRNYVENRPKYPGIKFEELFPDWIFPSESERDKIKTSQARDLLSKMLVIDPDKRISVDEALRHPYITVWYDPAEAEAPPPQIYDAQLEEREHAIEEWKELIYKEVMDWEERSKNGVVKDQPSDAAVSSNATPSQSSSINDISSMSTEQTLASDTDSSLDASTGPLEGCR
Sequence of Mitogen-activated protein kinase 8 (Homo sapiens) (P45983 whole entry): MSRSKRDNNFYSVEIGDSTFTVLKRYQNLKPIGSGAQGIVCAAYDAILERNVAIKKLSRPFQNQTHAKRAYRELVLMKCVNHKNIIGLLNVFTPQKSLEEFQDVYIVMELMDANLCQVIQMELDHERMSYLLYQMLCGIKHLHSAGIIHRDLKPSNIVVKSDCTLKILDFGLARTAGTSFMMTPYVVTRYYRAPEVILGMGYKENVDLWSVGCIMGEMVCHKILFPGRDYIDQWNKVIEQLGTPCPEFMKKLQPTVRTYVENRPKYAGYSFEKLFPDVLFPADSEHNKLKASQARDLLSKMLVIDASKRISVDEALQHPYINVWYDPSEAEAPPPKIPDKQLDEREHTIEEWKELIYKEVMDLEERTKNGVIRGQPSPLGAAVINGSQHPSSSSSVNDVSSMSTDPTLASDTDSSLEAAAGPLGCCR
Sequence of Mitogen-activated protein kinase 14 (Homo sapiens) (Q16539 whole entry): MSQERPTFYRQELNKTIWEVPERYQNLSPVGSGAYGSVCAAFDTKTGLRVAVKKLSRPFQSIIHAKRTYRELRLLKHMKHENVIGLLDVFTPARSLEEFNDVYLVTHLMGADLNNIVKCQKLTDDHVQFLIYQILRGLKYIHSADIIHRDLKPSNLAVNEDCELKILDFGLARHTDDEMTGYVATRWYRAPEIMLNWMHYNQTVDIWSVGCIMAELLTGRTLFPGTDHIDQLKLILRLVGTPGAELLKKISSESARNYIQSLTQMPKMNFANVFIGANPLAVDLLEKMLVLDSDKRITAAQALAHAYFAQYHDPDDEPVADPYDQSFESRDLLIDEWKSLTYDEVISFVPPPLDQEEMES

As to `CCOC(=O)c1cnn(CC(O)c2ccccc2)c1NC(=O)Nc1ccccc1` (stereo not given), the result in [1], in [3], in [4], in [5], in experiment [6] and in [7] was inactive. The result in experiment [9], in experiment [10], in experiment [11], in experiment [12], in experiment [13] and in [14] was inactive. Further, in experiment [15], the result was inactive. Besides, the figures for the Activity in experiment [2] and in experiment [8] were 90% and 97%, respectively.
As to `CCOC(=O)c1cnn(CC(O)c2ccccc2)c1NC(=O)NC(C)C` (stereo not given), the result in experiment [1], in [3], in [4], in [5], in experiment [6] and in [7] was inactive. The outcome in experiment [9], in experiment [10], in experiment [11], in experiment [12], in [13] and in experiment [14] was inactive. The outcome in [15] was inactive. For the same molecule, the figures for the Activity in experiment [2] and in experiment [8] were 90% and 97%, respectively.
`CCOC(=O)c1cnn(CC(O)c2ccccc2)c1NC(=O)NCc1ccccc1` (stereo not given): the result in experiment [1], in experiment [3], in experiment [4], in experiment [5], in experiment [6] and in experiment [7] was inactive. For the same molecule, the result in experiment [9], in experiment [10], in [11], in [12], in experiment [13] and in experiment [14] was inactive. Besides, the result in experiment [15] was inactive. Further, the Activity in experiment [2] was 90%; in experiment [8], 69%.
